Measurements from ChEMBL document CHEMBL4138195, “Discovery of novel propargylamine-modified 4-aminoalkyl imidazole substituted pyrimidinylthiourea derivatives as multifunctional agents for the treatment of Alzheimer's disease” (Eur J Med Chem, 2018).
The source made the active and inactive calls. The calls are words filed in the database; no cut-off is given here.

Experiments:
[1] = biological target: T1, Amine oxidase [flavin-containing] A (Homo sapiens, UniProt P21397); experiment: Inhibition of recombinant human MAOA using p-tyramine as substrate preincubated for 15 mins followed by substrate addition measured after 15 mins by Amplex red reagent based fluorescence assay
T1 sequence (P21397 whole entry): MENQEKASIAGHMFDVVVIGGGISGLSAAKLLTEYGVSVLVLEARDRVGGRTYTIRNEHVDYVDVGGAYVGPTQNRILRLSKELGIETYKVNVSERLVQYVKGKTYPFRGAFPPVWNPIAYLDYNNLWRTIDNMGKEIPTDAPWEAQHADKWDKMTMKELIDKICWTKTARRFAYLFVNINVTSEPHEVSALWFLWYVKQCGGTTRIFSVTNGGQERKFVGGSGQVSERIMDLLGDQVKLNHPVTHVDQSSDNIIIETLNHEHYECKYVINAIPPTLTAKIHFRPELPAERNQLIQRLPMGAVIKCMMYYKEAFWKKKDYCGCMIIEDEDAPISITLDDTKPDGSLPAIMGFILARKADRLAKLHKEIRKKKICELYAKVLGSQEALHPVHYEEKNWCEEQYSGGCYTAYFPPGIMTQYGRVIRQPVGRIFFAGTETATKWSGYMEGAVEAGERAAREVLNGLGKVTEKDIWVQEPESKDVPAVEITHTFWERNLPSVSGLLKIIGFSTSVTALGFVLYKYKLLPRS

[2] = biological target: Butyrylcholinesterase (Rattus norvegicus) (UniProt Q9JKC1); experiment: Inhibition of BuChE in rat serum at 40 uM using butyrylthiocholine iodide as substrate after 20 mins by Ellman's method
Acetylcholinesterase = biological target: T2, Acetylcholinesterase (Rattus norvegicus, UniProt P37136); experiment: Inhibition of AChE in rat cortex homogenate using acetylthiocholine iodide as substrate after 20 mins by Ellman's method
T2 sequence (P37136 whole entry): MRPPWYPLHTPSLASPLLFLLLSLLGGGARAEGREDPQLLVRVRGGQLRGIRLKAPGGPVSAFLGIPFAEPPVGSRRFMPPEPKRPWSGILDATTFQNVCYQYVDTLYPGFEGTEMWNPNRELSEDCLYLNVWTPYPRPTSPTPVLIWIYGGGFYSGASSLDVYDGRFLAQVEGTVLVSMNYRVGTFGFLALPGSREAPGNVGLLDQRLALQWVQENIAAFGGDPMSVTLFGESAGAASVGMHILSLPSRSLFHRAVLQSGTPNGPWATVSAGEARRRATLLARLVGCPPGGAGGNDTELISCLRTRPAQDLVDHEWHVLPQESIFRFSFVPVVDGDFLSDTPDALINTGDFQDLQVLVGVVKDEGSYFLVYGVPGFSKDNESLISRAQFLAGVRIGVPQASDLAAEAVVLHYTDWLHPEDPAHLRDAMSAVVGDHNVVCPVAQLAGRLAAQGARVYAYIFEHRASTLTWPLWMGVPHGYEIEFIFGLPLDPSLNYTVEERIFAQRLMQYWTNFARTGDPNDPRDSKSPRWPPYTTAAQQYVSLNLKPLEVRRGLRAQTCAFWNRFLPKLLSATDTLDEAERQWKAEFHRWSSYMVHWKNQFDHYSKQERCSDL

[3] = biological target: T3, Amine oxidase [flavin-containing] B (Homo sapiens, UniProt P27338)
T3 sequence (P27338 whole entry): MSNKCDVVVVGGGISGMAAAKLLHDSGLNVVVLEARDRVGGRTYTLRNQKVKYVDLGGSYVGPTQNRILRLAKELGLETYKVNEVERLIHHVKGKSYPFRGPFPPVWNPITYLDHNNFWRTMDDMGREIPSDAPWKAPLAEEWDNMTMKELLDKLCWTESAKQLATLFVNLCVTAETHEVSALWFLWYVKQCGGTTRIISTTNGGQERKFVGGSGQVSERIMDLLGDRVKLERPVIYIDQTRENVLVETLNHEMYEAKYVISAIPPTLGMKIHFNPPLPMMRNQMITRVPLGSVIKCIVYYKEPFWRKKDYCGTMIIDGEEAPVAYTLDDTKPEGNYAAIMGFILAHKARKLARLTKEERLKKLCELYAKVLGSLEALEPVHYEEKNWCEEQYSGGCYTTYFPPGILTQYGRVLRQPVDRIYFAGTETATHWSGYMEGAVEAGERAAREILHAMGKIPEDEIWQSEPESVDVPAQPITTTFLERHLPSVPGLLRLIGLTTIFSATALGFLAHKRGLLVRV

[4] = biological target: T1, Amine oxidase [flavin-containing] A; experiment: Inhibition of recombinant human MAOA at 50 uM using p-tyramine as substrate preincubated for 15 mins followed by substrate addition measured after 15 mins by Amplex red reagent based fluorescence assay; conditions: 0.25 h
Outline: (§1)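 Recombinant human MAO-A (12.5 µg/mL) or MAO-B (75 µg/mL) preincubated 15 min at 37 °C with compound (diluted from 10 mM DMSO stock in 50 mM KH2PO4, pH 7.4). Amplex Red working solution added: 2 mM p-tyramine (MAO-A) or benzylamine (MAO-B), 2 U/mL HRP. After 15 min at 37 °C, fluorescence read (ex 545/em 590), background from enzyme-free wells subtracted.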

[5] = Antioxidant activity assessed as trolox equivalent of AAPH radical scavenging activity preincubated for 10 mins followed by AAPH addition measured every 2 mins for 180 mins by ORAC-FL assay; format: functional
Outline: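 Compound at 20 µM (diluted from 10 mM DMSO stock in 75 mM phosphate, pH 7.4) with fluorescein (0.117 µM diluted) for 10 min at 37 °C, then AAPH (40 mM solution) added. Fluorescence (ex 485/em 535) read every 2 min for 180 min. […] Triplicate wells, ≥3 runs.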

Butyrylcholinesterase = Butyrylcholinesterase (Rattus norvegicus, UniProt Q9JKC1); experiment: Inhibition of BuChE in rat serum using butyrylthiocholine iodide as substrate after 20 mins by Ellman's method
[6] = biological target: T3, Amine oxidase [flavin-containing] B; experiment: Inhibition of recombinant human MAOB at 50 uM using benzylamine as substrate preincubated for 15 mins followed by substrate addition measured after 15 mins by Amplex red reagent based fluorescence assay; conditions: 0.25 h
Rattus norvegicus = species: Rattus norvegicus; experiment: Selectivity index, ratio of IC50 for BuChE in rat serum to IC50 for AChE in rat cortex homogenate; format: tissue-based
Cortical neurone = experiment: Cytotoxicity against E17 Sprague-Dawley rat primary cortical neurons at 10 to 30 uM after 24 hrs by MTT assay; format: cell-based
in vitro [7] = conditions: PAMPA
Homo sapiens = species: Homo sapiens; experiment: Selectivity index, ratio of IC50 for recombinant human MAOA to IC50 for recombinant human MAOB; outline: as §1
[8] = Inhibition of Cu2+-mediated amyloid beta (1 to 42) peptide-induced cytotoxicity in E17 Sprague-Dawley rat primary cortical neurons assessed as neuroprotective activity by measuring increase in cell viability at 1 uM after 24 hrs by MTT assay
Outline: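 Rat E17 primary cortical neurons after 9 days in culture. Aβ1-42 samples, prepared as for the dot blot (± Cu2+, ± compound), added to the cultures at 1 µM for 24 h. Viability by MTT, normalized to the vehicle group. EGCG and clioquinol as positive controls.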

[9] = Inhibition of Cu2+-induced amyloid beta (1 to 42 residues) (unknown origin) aggregation assessed as reduction in amyloid beta fibril load at 50 uM after 24 hrs by phosphotungstic acid staining-based transmission electron microscopic method
Outline: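 Aβ1-42 (25 µM) ± CuCl2 (25 µM) ± compound (50 µM) in HEPES/NaCl pH 6.6, incubated 24 h at 37 °C. Aliquots placed on carbon-coated copper grids for 30 min, stained 20 s with 2% phosphotungstic acid, imaged by TEM. Clioquinol as comparator.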

in vitro [10] = conditions: PAMPA, pH 7.4

Butyrylcholinesterase (Rattus norvegicus), sequence (Q9JKC1 as listed by the source): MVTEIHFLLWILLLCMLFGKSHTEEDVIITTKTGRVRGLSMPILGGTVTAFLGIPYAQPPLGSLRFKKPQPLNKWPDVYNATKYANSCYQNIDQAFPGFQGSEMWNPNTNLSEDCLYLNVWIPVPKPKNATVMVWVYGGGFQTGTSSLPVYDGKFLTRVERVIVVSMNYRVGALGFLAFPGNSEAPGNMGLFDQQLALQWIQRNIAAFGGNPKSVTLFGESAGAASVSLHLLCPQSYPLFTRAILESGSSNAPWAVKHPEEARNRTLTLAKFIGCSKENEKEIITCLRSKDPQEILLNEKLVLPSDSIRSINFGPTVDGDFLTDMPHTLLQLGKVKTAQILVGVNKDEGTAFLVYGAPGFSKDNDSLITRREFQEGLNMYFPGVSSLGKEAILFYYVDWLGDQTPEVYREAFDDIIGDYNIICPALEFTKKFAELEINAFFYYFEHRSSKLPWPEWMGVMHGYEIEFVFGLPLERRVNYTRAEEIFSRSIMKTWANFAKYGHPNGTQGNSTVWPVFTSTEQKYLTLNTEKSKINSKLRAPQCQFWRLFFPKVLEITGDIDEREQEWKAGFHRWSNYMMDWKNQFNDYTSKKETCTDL
Butyrylcholinesterase, sequence (Q9JKC1 whole entry): as the sequence (Q9JKC1 as listed by the source) above

| inhibition [9] | Papp at 18 h, 25 ug/ml (in vitro [10]) | SMILES | IC50 [1] | inhibition [2] | IC50 (Acetylcholinesterase) | IC50 [3] | inhibition at 50 µM [4] | Activity (umolequiv/umol) [5] | IC50 (Butyrylcholinesterase) | inhibition at 50 µM [6] | Ratio IC50 (Rattus norvegicus) | Activity (Cortical neurone) | Papp at 12 h, 100 ug/ml (in vitro [7]) | Ratio IC50 (Homo sapiens) | Activity [8] |
| --- | --- | --- | --- | --- | --- | --- | --- | --- | --- | --- | --- | --- | --- | --- | --- |
| – | – | C#CCN(Cc1cn(-c2cc(NC(=S)NCC)ncn2)cn1)C(C)=O | > 50 µM | 5.15% | 0.515 µM | > 50 µM | 4.83% | 1.17 | > 40 µM | 1.17% | > 78 | – | – | – | – |
| – | – | C#CCN(CC)Cc1cn(-c2cc(NC(=S)NCC)ncn2)cn1 | > 50 µM | 10.5% | 0.482 µM | > 50 µM | 6.71% | 1.38 | > 40 µM | 35.1% | > 83 | – | – | – | – |
| – | – | C#CCN(C)CCCc1cn(-c2cc(NC(=S)NCC)ncn2)cn1 | > 50 µM | 6.7% | 0.459 µM | 3.23 µM | 63.8% | 0.447 | > 40 µM | – | – | – | – | – | – |
| – | – | COc1cc2c(cc1OC)C(=O)C(CC1CCN(Cc3ccccc3)CC1)C2 (stereo not drawn) [DONEPEZIL] | – | – | – | – | – | – | – | – | – | Non-Toxic | – | – | – |
| – | – | C#CCN1CCN(Cc2cn(-c3cc(NC(=S)NCC)ncn3)cn2)CC1 | > 50 µM | 7.3% | 0.482 µM | > 50 µM | 9.22% | 1.03 | > 40 µM | 13.3% | > 83 | – | – | – | – |
| – | – | C#CCNCCc1cn(-c2cc(NC(=S)NCC)ncn2)cn1 | > 50 µM | 8.73% | 0.228 µM | > 50 µM | 54.2% | 1.27 | > 40 µM | 19.2% | > 175 | – | 3.24 ×10⁻⁶ cm/s | – | – |
| – | – | C#CCNCCCc1cn(-c2cc(NC(=S)NCC)ncn2)cn1 | > 50 µM | 12.7% | 0.381 µM | > 50 µM | 31.4% | 0.186 | > 40 µM | 36.6% | > 105 | – | 3.26 ×10⁻⁶ cm/s | – | – |
| – | – | C#CCNCc1cn(-c2cc(NC(=S)NCC)ncn2)cn1 | 4.33 µM | 15.2% | 0.354 µM | 5.24 µM | – | 1.18 | > 40 µM | – | > 113 | – | 2.78 ×10⁻⁶ cm/s | 0.826 | – |
| – | – | C#CCN(CCCC)Cc1cn(-c2cc(NC(=S)NCC)ncn2)cn1 | > 50 µM | 13.4% | 0.675 µM | > 50 µM | 2.43% | 0.238 | > 40 µM | 20.1% | > 59 | – | – | – | – |
| Active | – | Oc1c(I)cc(Cl)c2cccnc12 | – | – | – | – | – | – | – | – | – | – | – | – | Active |
| – | 11 ×10⁻⁶ cm/s | COc1ccc(CCN2CCC(Nc3nc4ccccc4n3Cc3ccc(F)cc3)CC2)cc1 [ASTEMIZOLE] | – | – | – | – | – | – | – | – | – | – | 8.48 ×10⁻⁶ cm/s | – | – |
| – | – | C#CCN(CC#N)Cc1cn(-c2cc(NC(=S)NCC)ncn2)cn1 | > 50 µM | 5.48% | 0.707 µM | > 50 µM | 2.01% | 0.494 | > 40 µM | 15.3% | > 57 | – | – | – | – |
| – | – | C#CCN(CCC)Cc1cn(-c2cc(NC(=S)NCC)ncn2)cn1 | > 50 µM | 7.75% | 0.485 µM | > 50 µM | 1.76% | 0.448 | > 40 µM | 24.3% | > 83 | – | – | – | – |
| – | – | C#CCN(CC)CCc1cn(-c2cc(NC(=S)NCC)ncn2)cn1 | > 50 µM | 2.44% | 1.34 µM | > 50 µM | 13% | – | > 40 µM | 49.4% | > 30 | – | – | – | – |
| – | – | C#CCN(CC#C)Cc1cn(-c2cc(NC(=S)NCC)ncn2)cn1 | > 50 µM | 4.97% | 0.718 µM | > 50 µM | 15.5% | 0.585 | > 40 µM | 42.1% | > 56 | – | – | – | – |
| – | – | C#CCN(CC#N)CCc1cn(-c2cc(NC(=S)NCC)ncn2)cn1 | > 50 µM | 3.02% | 0.597 µM | > 50 µM | 13.9% | 0.556 | > 40 µM | 24.9% | > 67 | – | – | – | – |
| – | – | C#CCN(C)CCc1cn(-c2cc(NC(=S)NCC)ncn2)cn1 | 9 µM | 8.91% | 0.392 µM | 12.4 µM | – | 1.24 | > 40 µM | – | > 102 | – | 3.33 ×10⁻⁶ cm/s | 0.724 | – |
| – | – | C#CCN(Cc1ccccc1)Cc1cn(-c2cc(NC(=S)NCC)ncn2)cn1 | > 50 µM | 9.28% | 0.585 µM | > 50 µM | 17.8% | – | > 40 µM | 18.4% | > 68 | – | – | – | – |
